Experimental data reported in ChEMBL document CHEMBL1124390, “Synthesis and antiviral activity of phosphonoacetic and phosphonoformic acid esters of 5-bromo-2'-deoxyuridine and related pyrimidine nucleosides and acyclonucleosides” (1989).

Legend:
Type in all cases: functional
[1] = test system: Human alphaherpesvirus 2; assay: Concentration required to reduce the number of viral plaques […] cell monolayers of herpes simplex virus type 2.
How it was run: (§1)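 Plaque-reduction assay on Vero monkey kidney cells grown in DMEM + 10% v/v newborn bovine serum. HSV-1 strain HFEM or HSV-2 strain 3345, 50 pfu in duplicate, adsorbed at 4 °C to drained monolayers. Serum-free medium with carboxymethylcellulose plus compound dilution series added; 3 days at 37 °C. Formaldehyde fixation, Giemsa stain; ID50 interpolated from plotted results.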

[2] = test system: Human alphaherpesvirus 1; assay: Concentration required to reduce the number of viral plaques […] cell monolayers of herpes simplex virus type 1.; how it was run: as §1
[3] = test system: Human alphaherpesvirus 1; assay: Concentration required to protect 50% of mice against a systemic infection of HSV-1.
How it was run: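 Swiss albino mice (9-12 g) given test substance 0.5 mL ip at -24, 0 and +24 h relative to infection (three treatments); controls got 0.5 mL water ip on the same schedule. Infection ip with approx 10x LD50 of HSV-1. Survivors counted on day 21; PD50 derived by Reed-Muench method.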

| Compound | ID50 [1] | ID50 [2] | PD50 [3] |
| --- | --- | --- | --- |
| Cc1cn([C@@H]2O[C@H](CO)[C@@H](O)[C@@H]2O)c(=O)[nH]c1=O | 19 µM | 10 µM |  |
| Nc1nc(O)c2ncn(COCCOP(=O)(O)CC(=O)O)c2n1 | 1500 µM | 1800 µM |  |
| Nc1ncnc2c1ncn2[C@@H]1O[C@H](COP(=O)(O)CC(=O)O)[C@@H](O)[C@@H]1O | >2000 µM | >2000 µM | 0.53 mM/kg |
| Nc1ncnc2c1ncn2[C@@H]1O[C@H](COP(=O)(O)CC(=O)O)[C@@H](O)[C@H]1O |  | 580 µM | 0.4 mM/kg |
| C=Cc1cn([C@H]2C[C@H](O)[C@@H](CO)O2)c(=O)[nH]c1=O | 2 µM | 0.8 µM |  |
| C#Cc1cn([C@H]2C[C@H](O)[C@@H](CO)O2)c(=O)[nH]c1=O | 11 µM | 11 µM |  |
| O=c1[nH]c(=O)n([C@@H]2O[C@H](CO)[C@@H](O)[C@@H]2O)cc1Br | 5.9 µM | 5 µM |  |
| O=C(CP(=O)(O)O)OC[C@H]1O[C@@H](n2cc(Br)c(=O)[nH]c2=O)C[C@@H]1O | 7.4 µM | 12 µM |  |
| O=C(O)CP(=O)(O)OC[C@H]1O[C@@H](n2cc(/C=C/Br)c(=O)[nH]c2=O)C[C@@H]1O | 1000 µM | 2.7 µM |  |
| C#Cc1cn([C@H]2C[C@H](O)[C@@H](COP(=O)(O)CC(=O)O)O2)c(=O)[nH]c1=O | >200 µM | >200 µM |  |
| O=C(O)P(=O)(O)OC[C@H]1O[C@@H](n2cc(Br)c(=O)[nH]c2=O)C[C@@H]1O | 0.44 µM | 4.6 µM |  |
| Nc1ncnc2c1ncn2[C@H]1C[C@H](O)[C@@H](COP(=O)(O)CC(=O)O)O1 | >2000 µM | >2000 µM | 1.05 mM/kg |
| O=C(O)CP(=O)(O)OC[C@H]1O[C@@H](n2cc(I)c(=O)[nH]c2=O)C[C@@H]1O | 10 µM | 40 µM | 0.21 mM/kg |
| Nc1nc(=O)n([C@H]2C[C@H](O)[C@@H](COP(=O)(O)CC(=O)O)O2)cc1Br | 15 µM | 72 µM |  |
| C=Cc1cn([C@H]2C[C@H](O)[C@@H](COP(=O)(O)CC(=O)O)O2)c(=O)[nH]c1=O | 50 µM | 14 µM |  |
| Cc1cn([C@H]2C[C@H](O)[C@@H](COP(=O)(O)CC(=O)O)O2)c(=O)[nH]c1=O | 160 µM | 400 µM | 0.45 mM/kg |
| O=C(O)CP(=O)(O)OC[C@H]1O[C@@H](n2cc(Br)c(=O)[nH]c2=O)C[C@@H]1O | 1.2 µM | 16 µM | 0.2 mM/kg |
| CCc1cn([C@H]2C[C@H](O)[C@@H](COP(=O)(O)CC(=O)O)O2)c(=O)[nH]c1=O | 700 µM | 300 µM |  |
| Nc1ncc([C@@H]2O[C@H](COP(=O)(O)CC(=O)O)[C@@H](O)[C@H]2O)c(=O)[nH]1 | 770 µM | 780 µM |  |

| Compound | ID50 [1] | ID50 [2] | PD50 [3] |
| --- | --- | --- | --- |
| Nc1nc(=O)n([C@H]2C[C@H](O)[C@@H](CO)O2)cc1Br | 0.15 µM | 1.5 µM |  |
| Nc1nc(O)c2ncn(C3O[C@H](COP(=O)(O)CC(=O)O)[C@@H](O)[C@H]3O)c2n1 (stereo partly specified) | >2000 µM | >2000 µM | 0.36 mM/kg |
| CC(=O)c1cn(C2O[C@H](COP(=O)(O)CC(=O)O)[C@@H](O)[C@@H]2O)c(=O)[nH]c1=O (stereo partly specified) | >2000 µM | >2000 µM |  |
| O=C(O)CP(=O)(O)OC[C@H]1OC(n2cc(I)c(=O)[nH]c2=O)[C@@H](O)[C@@H]1O (stereo partly specified) | >2000 µM | >2000 µM |  |
| Cc1cn(C2O[C@H](COP(=O)(O)CC(=O)O)[C@@H](O)[C@@H]2O)c(=O)[nH]c1=O (stereo partly specified) | >2000 µM | >2000 µM |  |
| Nc1ccn(C2O[C@H](COP(=O)(O)CC(=O)O)[C@@H](O)[C@H]2O)c(=O)n1 (stereo partly specified) | 1200 µM | 1600 µM |  |
| O=c1[nH]c(=O)n(C2O[C@H](CO)[C@@H](O)[C@@H]2O)cc1I (stereo partly specified) | 60 µM | 13 µM |  |
| O=C(O)CP(=O)(O)OC[C@H]1OC(n2ccc(=O)[nH]c2=O)[C@H](O)[C@@H]1O (stereo partly specified) |  | 300 µM | 0.31 mM/kg |
| O=C(O)CP(=O)(O)OC[C@H]1OC(n2cc(Br)c(=O)[nH]c2=O)[C@@H](O)[C@@H]1O (stereo partly specified) | >2000 µM | >2000 µM |  |
| C=Cc1cn(C2O[C@H](COP(=O)(O)CC(=O)O)[C@@H](O)[C@@H]2O)c(=O)[nH]c1=O (stereo partly specified) | >2000 µM | >2000 µM |  |
| Nc1nc2c(ncn2COCCO)c(=O)[nH]1 [ACYCLOVIR] | 2.2 µM | 1.3 µM |  |
| O=c1[nH]c(=O)n([C@H]2C[C@H](O)[C@@H](CO)O2)cc1/C=C/Br [BRIVUDINE] | 4.2 µM | 0.6 µM |  |
| O=c1[nH]c(=O)n([C@H]2C[C@H](O)[C@@H](CO)O2)cc1Br [BROXURIDINE] | 0.7 µM | 2 µM |  |
| CCc1cn([C@H]2C[C@H](O)[C@@H](CO)O2)c(=O)[nH]c1=O [EDOXUDINE] | 23 µM | 40 µM |  |
| O=C(O)P(=O)(O)O [FOSCARNET] | 120 µM | 130 µM |  |
| O=C(O)CP(=O)(O)O [FOSFONET] | 240 µM | 230 µM | 0.67 mM/kg |
| O=c1[nH]c(=O)n([C@H]2C[C@H](O)[C@@H](CO)O2)cc1I [IDOXURIDINE] | 2.3 µM | 2 µM |  |
| Nc1ncnc2c1ncn2[C@@H]1O[C@H](CO)[C@@H](O)[C@@H]1O [VIDARABINE] | 75 µM | 11 µM |  |
